Measured values: ChEMBL document CHEMBL4373708 (J Med Chem, 2019)

Test: Cmax in mouse at 5 mg/kg, po by LC-MS analysis
Type: ADME, organism-based
Design: dose 5 mg/kg, route oral
Settings: in vivo
In short: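 Single intraperitoneal or oral dose in mice at 5 mg/kg (vehicle: saline with 5% DMSO and 10% Kolliphor HS 15) or 10 mg/kg (vehicle: PBS with 5% DMSO and 20% (2-hydroxypropyl)-β-cyclodextrin). Blood taken by retroorbital puncture at set times, serum separated by centrifugation at 4000 g for 20 min at 24 °C, compound quantified by LC/MS.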

SMILES: Cc1c(CC(=O)O)c(=O)oc2c(C)c(OCc3cccc(C(F)(F)F)c3)ccc12
- Cmax: 12.9 µM
